{
  "source": "ChEMBL document CHEMBL1152757",
  "about": "“Stereoselective synthesis and biological evaluation of syn-1-amino-3-[18F]fluorocyclobutyl-1-carboxylic acid as a potential positron emission tomography brain tumor imaging agent” (Bioorg Med Chem, 2009)",
  "assay_type_in_all_cases": "ADME, cell-based",
  "conditions_in_all_cases": "0.5 h",
  "key": {"9L [1]": {"test_system": "9L", "experiment": "Drug uptake in rat 9L cells assessed as intracellular accumulation after 30 mins measured per 5 x 10^5 cells by gamma-counter", "summary_of_the_method": "(§1)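 9L cells were grown in DMEM with 10% FCS and penicillin/streptomycin, then trypsinized and washed twice in HBSS. About 5 × 10^5 cells received 5 µCi tracer in amino acid-free HBSS for 30 min at 37 °C, without or with 10 mM BCH (L-type inhibitor). Cells were centrifuged and rinsed twice with ice-cold HBSS, then gamma-counted with decay correction. Uptake expressed as % of standard per 5 × 10^5 cells. Triplicates, 1-way ANOVA.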"}, "9L [2]": {"test_system": "9L", "experiment": "Drug uptake in rat 9L cells assessed as intracellular accumulation after 30 mins measured per 5 x 10^5 cells by gamma-counter in presence of 2-aminobicyclo[2.2.1]-heptane-2-carboxylic acid", "summary_of_the_method": "as §1"}, "9L [3]": {"test_system": "9L", "experiment": "Drug uptake in rat 9L cells assessed as intracellular accumulation after 30 mins measured per 5 x 10^5 cells by gamma-counter in presence of alanine-cysteine-serine", "summary_of_the_method": "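9L rat gliosarcoma cells were grown in DMEM with 10% fetal calf serum and penicillin/streptomycin at 37 °C under 5% CO2, trypsinized and washed in HBSS. About 5 × 10^5 cells were incubated with 5 µCi tracer in amino-acid-free HBSS with 10 mM ACS (equimolar Ala/Cys/Ser) for 30 min at 37 °C, run in triplicate. Cells were centrifuged and rinsed twice with ice-cold HBSS, then gamma counted with decay correction. Results are % of standard per 5 × 10^5 cells.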"}},
  "data": [
    {"smiles": "N[C@]1(C(=O)O)C[C@@H]([18F])C1", "note": "[FLUCICLOVINE F18]", "values": [
      {"measurement": "Drug uptake", "setting": "9L [1]", "value": 12.3, "unit": "%ID"},
      {"measurement": "Drug uptake", "setting": "9L [2]", "value": 2.9, "unit": "%ID"},
      {"measurement": "Drug uptake", "setting": "9L [3]", "value": 0.18, "unit": "%ID"}
    ]}
  ]
}
